Laboratory results taken from ChEMBL document CHEMBL3813634, “Antileishmanial and Cytotoxic Activity of Some Highly Oxidized Abietane Diterpenoids from the Bald Cypress, Taxodium distichum” (J Nat Prod, 2016).

Legend:
HT-29 = assay: Cytotoxicity against human HT-29 cells after 72 hrs by SRB assay; type: cell-based; details: HT-29, 72 h
Method in brief: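 HT-29 cells, 9500 per well, exposed to a range of concentrations in triplicate for 72 h; 10% DMSO in water as carrier/negative control, paclitaxel positive control.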

[1] = Selectivity index, ratio of IC50 for human HT-29 cells to IC50 for Leishmania donovani LV82 promastigotes expressing red fluorescent protein; type: toxicity, cell-based; details: read-out: Ratio IC50
Method in brief: (§1)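 Selectivity index calculated as HT-29 cytotoxicity IC50 divided by antileishmanial IC50.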

[2] = Selectivity index, ratio of IC50 for human HT-29 cells to IC50 for Leishmania amazonensis amastigotes; type: toxicity, cell-based; details: HT-29 cells versus Leishmania amazonensis amastigotes, read-out: Ratio IC50; method in brief: as §1
Leishmania donovani = assay: Antileishmanial activity against Leishmania donovani LV82 promastigotes expressing red fluorescent protein after 72 hrs by flow cytometric analysis; type: functional, organism-based; details: LV82, 72 h
Leishmania amazonensis = assay: Antileishmanial activity against transgenic Leishmania amazonensis amastigotes infected in CD-1 mouse peritoneal macrophages assessed as beta-lactamase activity after 72 hrs by nitrocefin dye-based spectrophotometric analysis; type: functional, organism-based
Method in brief: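 Beta-lactamase-expressing promastigotes grown in RPMI 1640 GlutaMAX with HEPES, adenosine, folate, RPMI vitamins, 10% heat-inactivated FBS (pH 6.9); added 5:1 to CD-1 mouse peritoneal macrophages (1 × 10⁵ cells/well) for 24 h at 34 °C, washed twice with HBSS, then exposed to test concentrations for 72 h at 34 °C.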

Work on `COCC(=O)[C@H]1C(C)(C)CCC[C@]1(C)C1=C(O)C(=O)C(C(C)C)=CC1=O` yielded an IC50 (HT-29) of 4.4 µM, a selectivity ratio [1] of 0.6 and a selectivity ratio [2] of 3.2. The IC50 (Leishmania donovani) was 6.9 µM and the IC50 (Leishmania amazonensis) was 1.4 µM.

Work on `CC(C)c1cc2c(cc1O)[C@@]1(C)CCCC(C)(C)[C@@H]1CC2` [FERRUGINOL] yielded an IC50 (HT-29) of 39.4 µM, a selectivity ratio [1] of 0.9 and a selectivity ratio [2] of 2.5. It also gave an IC50 (Leishmania donovani) of 45.7 µM and an IC50 (Leishmania amazonensis) of 15.4 µM.

Molecule `C[C@@H]1[C@H](O)[C@@H](C)/C=C/C=C/C=C/C=C/C=C/C=C/C=C/[C@H](O[C@@H]2O[C@H](C)[C@@H](O)[C@H](N)[C@@H]2O)C[C@@H]2O[C@](O)(C[C@@H](O)C[C@@H](O)[C@H](O)CC[C@@H](O)C[C@@H](O)CC(=O)O[C@H]1C)C[C@H](O)[C@H]2C(=O)O` [AMPHOTERICIN B] has an IC50 (Leishmania amazonensis) of 0.086 µM.

Work on `CC(C)C1=CC2=CC(=O)[C@H]3C(C)(C)CCC[C@]3(C)C2=C(O)C1=O` [TAXODIONE] yielded an IC50 (HT-29) of 2.5 µM, a selectivity ratio [1] of 1.6 and a selectivity ratio [2] of 0.2. For the same molecule, the IC50 (Leishmania donovani) was 1.6 µM and the IC50 (Leishmania amazonensis) was 14.3 µM.

Work on `CO[C@@H]1C[C@H]2C(C)(C)CCC[C@]2(C)C2=C1C(=O)C(C(C)C)=C(O)C2=O` yielded an IC50 (Leishmania donovani) greater than 10 µg/mL and an IC50 (Leishmania amazonensis) greater than 10 µg/mL.

With `CC(C)c1cc2c(cc1O)[C@@]1(C)CCCC(C)(C)[C@@H]1[C@@H](O)C2=O` the IC50 (HT-29) was 36 µM, the selectivity ratio [1] was 1.5 and the selectivity ratio [2] was 2.1. The IC50 (Leishmania donovani) was 24.6 µM and the IC50 (Leishmania amazonensis) was 17.1 µM.

`Cc1ccc2cc(C(C)C)c(O)c3c2c1CCCC(C)(C)O3` gave an IC50 (Leishmania donovani) greater than 10 µg/mL and an IC50 (Leishmania amazonensis) greater than 10 µg/mL.

With `CC(C)c1cc2c(cc1O)[C@@]1(C)CCCC(C)(C)C1=C(O)C2=O` the IC50 (Leishmania donovani) was greater than 10 µg/mL and the IC50 (Leishmania amazonensis) was greater than 10 µg/mL.

`Cc1ccc2c3c1CCCC(C)(C)[C@@]3(O)C(=O)C(C(C)C)=C2` gave an IC50 (Leishmania donovani) greater than 10 µg/mL and an IC50 (Leishmania amazonensis) greater than 10 µg/mL.

`CC(C)C1=C(O)C(=O)C2=C(CC[C@H]3C(C)(C)CCC[C@]23C)C1=O` [ROYLEANONE] showed an IC50 (Leishmania donovani) greater than 10 µg/mL and an IC50 (Leishmania amazonensis) greater than 10 µg/mL.

`CC(C)C1=C(O)C(=O)C2=C(C1=O)[C@@H](O)C[C@H]1C(C)(C)CCC[C@]21C` gave an IC50 (Leishmania donovani) greater than 10 µg/mL and an IC50 (Leishmania amazonensis) greater than 10 µg/mL.

With `CC(C)C1=C(O)C(=O)C2=C(C1=O)[C@H](O)C[C@H]1C(C)(C)CCC[C@]21C` [HORMINONE] the IC50 (Leishmania donovani) was greater than 10 µg/mL and the IC50 (Leishmania amazonensis) was greater than 10 µg/mL.

With `CC(C)c1cc2c(cc1O)[C@@]1(C)CCCC(C)(C)[C@@H]1CC2=O` [SUGIOL] the IC50 (Leishmania donovani) was greater than 10 µg/mL and the IC50 (Leishmania amazonensis) was greater than 10 µg/mL.

`CC(C)c1cc2c(c(O)c1O)[C@@]1(C)CCCC(C)(C)C1=C(O)C2=O` [14-DEOXYCOLEON U] showed an IC50 (HT-29) of 13.3 µM, a selectivity ratio [1] of less than 0.27 and a selectivity ratio [2] of 1. The IC50 (Leishmania donovani) was greater than 60 µM and the IC50 (Leishmania amazonensis) was 13 µM.

`Cc1ccc2c3c1CCCC(C)(C)C3C(=O)C(C(C)C)=C2` (racemic) showed an IC50 (Leishmania donovani) greater than 10 µg/mL and an IC50 (Leishmania amazonensis) greater than 10 µg/mL.

`CC(C)c1cc(C=O)c([C@@]2(C)CCCC(C)(C)[C@@H]2C=O)cc1O` gave an IC50 (Leishmania donovani) greater than 10 µg/mL and an IC50 (Leishmania amazonensis) greater than 10 µg/mL.
